Data reported in ChEMBL document CHEMBL1136719, “[(3-Chlorophenyl)piperazinylpropyl]pyridazinones and analogues as potent antinociceptive agents” (2003).

Assays:
Format in all cases: functional
[1] = system: Mus musculus; test: Percentage of analgesic efficacy compared to morphine at 8 mg/kg
Procedure, shortened: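 Analgesic efficacy was measured in the mouse hot-plate test (52.5 °C, paw-licking latency) at the maximal analgesic dose. It is expressed as a percentage of the maximal effect of morphine (8 mg/kg sc), which is taken as 100%.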

[2] = system: Mus musculus; test: Percentage of antagonism exerted by reserpine at 2 mg/kg
[3] = system: Mus musculus; test: Antinociceptive effect expressed as licking latency determined at 10 mg/kg after 60 minutes of oral administration in the mouse hotplate test
Procedure, shortened: (§1)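 Male Swiss albino mice (23-30 g) were placed on a plate held at 52.5 ± 0.1 °C. Fore or hind paw licking was the endpoint. Latency was timed before dosing and at intervals up to 60 min after, with a 45 s cutoff. Mice scoring below 12 or over 18 s in the pretest were excluded. Compounds were given in saline or 1% CMC at 10 mL/kg sc or po.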

[4] = system: Mus musculus; test: Antinociceptive effect expressed as licking latency determined at 10 mg/kg after 15 minutes of oral administration in the mouse hotplate test; procedure, shortened: as §1
[5] = system: Mus musculus; test: Antinociceptive effect expressed as licking latency determined at 10 mg/kg after 30 minutes of oral administration in the mouse hotplate test; procedure, shortened: as §1
[6] = system: Mus musculus; test: Antinociceptive effect expressed as licking latency determined at 10 mg/kg after 45 minutes of oral administration in the mouse hotplate test; procedure, shortened: as §1
[7] = species on record: Mus musculus; test: Antinociceptive effect determined before treatment in the mouse hotplate test; parameters: unit not given beside the values; procedure, shortened: as §1
[8] = system: Mus musculus; test: Maximal analgesic dose required to cause antinociceptive effect in the mouse hot plate method by oral administration
[9] = system: Mus musculus; test: Minimal nontoxic dose in the mouse hot plate method by subcutaneous administration
[10] = system: Mus musculus; test: Antinociceptive effect expressed as licking latency determined at 20 mg/kg after 15 minutes of subcutaneous administration in the mouse hotplate test; procedure, shortened: as §1
[11] = system: Mus musculus; test: Antinociceptive effect expressed as licking latency determined at 20 mg/kg after 30 minutes of subcutaneous administration in the mouse hotplate test; procedure, shortened: as §1
[12] = system: Mus musculus; test: Antinociceptive effect expressed as licking latency determined at 20 mg/kg after 45 minutes of subcutaneous administration in the mouse hotplate test; procedure, shortened: as §1
[13] = system: Mus musculus; test: Antinociceptive effect expressed as licking latency determined at 20 mg/kg after 60 minutes of subcutaneous administration in the mouse hotplate test; procedure, shortened: as §1
[14] = system: Mus musculus; test: Maximal analgesic dose required to cause antinociceptive effect in the mouse hot plate method by subcutaneous administration
[15] = system: Mus musculus; test: Antinociceptive effect expressed as licking latency determined at 3 mg/kg after 15 minutes of subcutaneous administration in the mouse hotplate test; procedure, shortened: as §1
[16] = system: Mus musculus; test: Antinociceptive effect expressed as licking latency determined at 3 mg/kg after 30 minutes of subcutaneous administration in the mouse hotplate test; procedure, shortened: as §1
[17] = system: Mus musculus; test: Antinociceptive effect expressed as licking latency determined at 3 mg/kg after 45 minutes of subcutaneous administration in the mouse hotplate test; procedure, shortened: as §1
[18] = system: Mus musculus; test: Antinociceptive effect expressed as licking latency determined at 3 mg/kg after 60 minutes of subcutaneous administration in the mouse hotplate test; procedure, shortened: as §1
[19] = system: Mus musculus; test: Antinociceptive effect expressed as licking latency determined at 1 mg/kg after 15 minutes of subcutaneous administration in the mouse hotplate test; procedure, shortened: as §1
[20] = system: Mus musculus; test: Antinociceptive effect expressed as licking latency determined at 1 mg/kg after 30 minutes of subcutaneous administration in the mouse hotplate test; procedure, shortened: as §1
[21] = system: Mus musculus; test: Antinociceptive effect expressed as licking latency determined at 1 mg/kg after 45 minutes of subcutaneous administration in the mouse hotplate test; procedure, shortened: as §1
[22] = system: Mus musculus; test: Antinociceptive effect expressed as licking latency determined at 1 mg/kg after 60 minutes of subcutaneous administration in the mouse hotplate test; procedure, shortened: as §1
[23] = system: Mus musculus; test: Antinociceptive effect expressed as licking latency determined at 6 mg/kg after 15 minutes of subcutaneous administration in the mouse hotplate test; procedure, shortened: as §1
[24] = system: Mus musculus; test: Antinociceptive effect expressed as licking latency determined at 6 mg/kg after 30 minutes of subcutaneous administration in the mouse hotplate test; procedure, shortened: as §1
[25] = system: Mus musculus; test: Antinociceptive effect expressed as licking latency determined at 6 mg/kg after 45 minutes of subcutaneous administration in the mouse hotplate test; procedure, shortened: as §1
[26] = system: Mus musculus; test: Antinociceptive effect expressed as licking latency determined at 6 mg/kg after 60 minutes of subcutaneous administration in the mouse hotplate test; procedure, shortened: as §1
[27] = system: Mus musculus; test: Antinociceptive effect expressed as licking latency determined at 8 mg/kg after 15 minutes of subcutaneous administration in the mouse hotplate test
Procedure, shortened: (§2)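 Male Swiss albino mice (23-30 g), acclimatised 24 h at 23 ± 1 °C. Dosed sc in 10 mL kg⁻¹ of saline, 1% carboxymethylcellulose, or saline + DMSO 2:1 vehicle. Placed on a 52.5 ± 0.1 °C hot plate, timed to fore or hind paw licking. Pretest latency had to be 12–18 s. Cutoff was 45 s. Latency was read before dosing and at 15, 30, 45 and 60 min after.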

[28] = system: Mus musculus; test: Antinociceptive effect expressed as licking latency determined at 8 mg/kg after 30 minutes of subcutaneous administration in the mouse hotplate test; procedure, shortened: as §2
[29] = system: Mus musculus; test: Antinociceptive effect expressed as licking latency determined at 8 mg/kg after 45 minutes of subcutaneous administration in the mouse hotplate test; procedure, shortened: as §2
[30] = system: Mus musculus; test: Antinociceptive effect expressed as licking latency determined at 8 mg/kg after 60 minutes of subcutaneous administration in the mouse hotplate test; procedure, shortened: as §2

Structure (SMILES)	Analgesic effect [1] [%]	Antagonism [2] [%]	Activity [7]	MNTD [9] [mg/kg]	Licking latency [10]	Licking latency [11]	Licking latency [12]	Licking latency [13]	MAD [14] [mg/kg]	also measured
Cc1onc2c(=O)n(CCCN3CCN(c4cccc(Cl)c4)CC3)nc(-c3ccccc3)c12	75	94	15.1	50						Licking latency [3]: 16.6; Licking latency [4]: 20.8; Licking latency [5]: 25.1; Licking latency [6]: 19.1; MAD [8]: 1 mg/kg
Cc1nn(CCCN2CCN(c3cccc(Cl)c3)CC2)c(=O)c2noc(C)c12	72	92	16.6	40	18	24	22.6	17.6	10	
CCOC(=O)c1nn(CCCN2CCN(c3cccc(Cl)c3)CC2)c(=O)c2noc(C)c12	71	0	16	40	22.2	23.8	23.2	17.8	10	
Cc1noc2c(-c3ccccc3)nn(CCCN3CCN(c4cccc(Cl)c4)CC3)c(=O)c12	104	100	14.6	60	19.6	34.5	31.2	29.3	0.3	
CC(=O)c1c(C)nn(CCCN2CCN(c3cccc(Cl)c3)CC2)c(=O)c1N	100	0	15.5	20					0.1	Licking latency [15]: 23.7; Licking latency [16]: 33.2; Licking latency [17]: 34.3; Licking latency [18]: 32.7
C=Cc1c(C)nn(CCCN2CCN(c3cccc(Cl)c3)CC2)c(=O)c1N	100	61	14.2	20					0.1	Licking latency [19]: 21.3; Licking latency [20]: 33.5; Licking latency [21]: 28.2; Licking latency [22]: 22.6
Cc1nn(CCCN2CCN(c3cccc(Cl)c3)CC2)c(=O)c(N)c1C(C)O (configuration not stated)	101	100	14.5	40					0.3	Licking latency [23]: 22.4; Licking latency [24]: 33.7; Licking latency [25]: 29.3; Licking latency [26]: 23.3
CN1CC[C@]23c4c5ccc(O)c4O[C@H]2[C@@H](O)C=C[C@H]3[C@H]1C5 [MORPHINE]	100	0	14.6	30					0.2	Licking latency [27]: 24.5; Licking latency [28]: 28.7; Licking latency [29]: 26.4; Licking latency [30]: 23.8
